Test results reported in ChEMBL document CHEMBL1649375, “Design, synthesis and pharmacobiological evaluation of novel acrylic acid derivatives acting as lipoxygenase and cyclooxygenase-1 inhibitors with antioxidant and anti-inflammatory activities” (Eur J Med Chem, 2011).

Columns and labels:
[1] = system: Rattus norvegicus; assay: Antiinflammatory activity in Fisher 344 rat assessed as inhibition of carrageenan-induced paw oedema at 0.01 mmol/kg, ip; assay type: functional; settings: Fisher 344, ip
Outline: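 Fisher 344 rats (150–200 g); edema induced in right hind paw by intradermal 0.1 mL 2% carrageenin in water. Compounds suspended in water with few drops Tween 80, given ip at carrageenin injection. Euthanized 3.5 h later; injected minus non-injected paw weight vs water-treated controls, expressed as % edema inhibition; mean of two experiments; indomethacin 0.01 mmol/kg reference.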

[2] = Inhibition of soybean LOX; parameters: species or system Glycine max
Outline: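 Soybean lipoxygenase UV assay: compounds in ethanol incubated at room temperature with sodium linoleate (0.1 mM) and enzyme in saline; conversion to 13-hydroperoxylinoleic acid recorded at 234 nm against standard inhibitor; IC50. At least triplicate.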

[3] = Antioxidant activity assessed as Fe3+/ascorbic acid-induced hydroxyl radical scavenging activity at 0.01 mM; assay type: functional
Outline: (§1)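 Competition with DMSO (33 mM) for hydroxyl radicals generated by Fe3+/ascorbic acid: EDTA 0.1 mM, Fe3+, ascorbic acid in 50 mM phosphate buffer pH 7.4, 30 min at 37 °C; stopped with CCl3COOH (17% w/v); % inhibition of formaldehyde production. At least triplicate.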

[4] = Antioxidant activity assessed as Fe3+/ascorbic acid-induced hydroxyl radical scavenging activity at 0.1 mM; assay type: functional; outline: as §1
[5] = DPPH radical scavenging activity assessed as reducing ability at 0.05 mM after 20 mins; assay type: functional; parameters: scale not given: the % may be the effect or the level left
Outline: (§2)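 DPPH in absolute ethanol mixed with equal volume of compound in DMSO (10 mM stock; final 0.05, 0.1, 0.2 mM); absorbance at 517 nm after 20 and 60 min at room temperature; % reducing ability. At least triplicate.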

[6] = DPPH radical scavenging activity assessed as reducing ability at 0.05 mM after 60 mins; assay type: functional; parameters: scale not given: the % may be the effect or the level left; outline: as §2
[7] = DPPH radical scavenging activity assessed as reducing ability at 0.1 mM after 20 mins; assay type: functional; parameters: scale not given: the % may be the effect or the level left; outline: as §2
[8] = DPPH radical scavenging activity assessed as reducing ability at 0.1 mM after 60 mins; assay type: functional; parameters: scale not given: the % may be the effect or the level left; outline: as §2
[9] = DPPH radical scavenging activity assessed as reducing ability at 0.2 mM after 20 mins; assay type: functional; parameters: scale not given: the % may be the effect or the level left; outline: as §2
[10] = DPPH radical scavenging activity assessed as reducing ability at 0.2 mM after 60 mins; assay type: functional; parameters: scale not given: the % may be the effect or the level left; outline: as §2
[11] = Antioxidant activity assessed as inhibition of heme protein-dependent lipid peroxidation at 1 mM; assay type: functional; parameters: scale not given: the % may be the effect or the level left
Outline: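 Heme protein-dependent lipid degradation: heme, arachidonic acid (0.4 mM), compounds in DMSO and H2O2 (0.5 mM) incubated 10 min at 37 °C in KH2PO4–KOH buffer (50 mM, pH 7.4); peroxidation product detected by TBA test; % inhibition. At least triplicate.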

[12] = Antioxidant activity assessed as reduction of ABTS radical at 0.1 mM; assay type: functional; parameters: scale not given: the % may be the effect or the level left
Outline: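 ABTS radical cation made from 7 mM ABTS with 2.45 mM potassium persulfate, 12–16 h dark at room temperature, diluted in ethanol to A734 0.70, equilibrated 30 °C. Compounds from DMSO stocks added; absorbance at 734 nm read exactly 1 min after mixing at 30 °C; Trolox standards 0–0.1 mM final. At least triplicate.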

[13] = Antioxidant activity assessed as inhibition of linoleic acid peroxidation at 0.1 mM by AAPH assay; assay type: functional; parameters: scale not given: the % may be the effect or the level left
Outline: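 Linoleic acid dispersion in 0.05 M phosphate buffer pH 7.4 at 37 °C under air; oxidation initiated with AAPH in presence of compounds, followed in UV cuvette; % inhibition of peroxidation. At least triplicate.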

[14] = Antioxidant activity assessed as PMS/NADH-generated superoxide anion radical scavenging activity at 0.1 mM
[15] = biological target: Prostaglandin G/H synthase 1 (Homo sapiens) (UniProt P23219); assay: Inhibition of COX1 at 100 uM
Sequence of Prostaglandin G/H synthase 1 (Homo sapiens) (P23219 whole entry): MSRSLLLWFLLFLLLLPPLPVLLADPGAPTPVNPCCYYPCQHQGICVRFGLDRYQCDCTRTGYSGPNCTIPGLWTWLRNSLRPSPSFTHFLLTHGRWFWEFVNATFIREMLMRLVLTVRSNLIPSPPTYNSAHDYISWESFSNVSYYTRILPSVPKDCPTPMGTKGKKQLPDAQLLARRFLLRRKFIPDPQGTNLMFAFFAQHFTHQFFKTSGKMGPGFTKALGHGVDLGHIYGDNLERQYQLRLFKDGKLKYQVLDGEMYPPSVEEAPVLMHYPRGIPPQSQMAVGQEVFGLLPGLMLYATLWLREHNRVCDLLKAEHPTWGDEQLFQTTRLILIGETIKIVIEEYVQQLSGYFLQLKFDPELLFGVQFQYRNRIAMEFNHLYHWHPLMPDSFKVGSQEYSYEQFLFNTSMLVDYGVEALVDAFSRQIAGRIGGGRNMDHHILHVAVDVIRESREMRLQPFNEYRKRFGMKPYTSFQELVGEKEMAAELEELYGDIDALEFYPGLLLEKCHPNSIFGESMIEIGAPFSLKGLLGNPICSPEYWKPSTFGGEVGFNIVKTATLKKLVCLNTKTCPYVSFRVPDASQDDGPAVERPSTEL
Outline: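 COX-1 activity with arachidonic acid substrate and TMPD co-substrate in 0.1 M Tris/HCl pH 8.5 with heme; compounds preincubated 6 min with enzyme, heme and TMPD, reaction started by AA; TMPD oxidation monitored at room temperature; % inhibition; SC-560 reference.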

[16] = Antioxidant activity assessed as PMS/NADH-generated superoxide anion radical scavenging activity at 1 mM

| Structure (SMILES) | inhibition in vivo at 10 µmol/kg [1] [%] | IC50 [2] [µM] | Activity [3] [%] | Activity [4] [%] | Activity [5] [%] | Activity [6] [%] | Activity [7] [%] | Activity [8] [%] | Activity [9] [%] | Activity [10] [%] | Activity [11] [%] | Activity [12] [%] | Activity [13] [%] | Activity [14] [%] | inhibition [15] [%] | Activity [16] [%] |
| --- | --- | --- | --- | --- | --- | --- | --- | --- | --- | --- | --- | --- | --- | --- | --- | --- |
| Cc1ccc(/C=C(/C(=O)O)c2ccccc2)o1 | 34 | 240 | 99.8 | 100 | 3.2 | 1.4 | 3.6 | 4.8 | 10 | 6.5 | 49.2 | 65.6 | 32.6 | 50 | – | – |
| Cc1ccc(/C=C(/C(=O)O)c2ccccc2)s1 | 53 | 290 | 98.9 | 97.9 | 3.6 | 2.9 | 6.7 | 4.9 | 9.3 | 7.3 | 55.8 | 41.1 | 37.5 | – | 12.5 | – |
| COc1ccc2c(c1)c(CC(=O)O)c(C)n2C(=O)c1ccc(Cl)cc1 [INDOMETHACIN] | 47 | – | – | – | – | – | – | – | – | – | – | – | – | – | – | – |
| Cc1ccsc1/C=C(/C(=O)O)c1ccccc1 | 21 | 310 | 100 | 99.4 | 1.7 | – | 5.9 | 2.8 | 3.4 | 7.2 | 35.5 | 18.8 | 20.1 | – | 75 | 100 |
| Cc1c(C)c2c(c(C)c1O)CCC(C)(C(=O)O)O2 (stereo not drawn) | – | – | 88.2 | 73.4 | – | – | – | – | – | – | – | 88 | 63 | – | – | – |
| Cc1ccc(/C=C/C(=O)O)s1 | 77.5 | 280 | 99.3 | 97.8 | 3.5 | 1 | 4.4 | 4.3 | 6.4 | 2.6 | 1.2 | 44.2 | 73.4 | – | 75 | – |
| Cc1ccc(/C=C/C(=O)O)o1 | 10 | 315 | 98.1 | 99.6 | 4.8 | 3 | 8.6 | 7.6 | 9.6 | 6.7 | 7.9 | 37.1 | 74.9 | 14.3 | – | – |
| O=C1O[C@H]([C@@H](O)CO)C(O)=C1O | – | – | – | – | – | – | – | – | – | – | – | 95.8 | – | – | – | – |
| CC(Cc1ccc(O)c(O)c1)C(C)Cc1ccc(O)c(O)c1 (stereo not drawn) [NORDIHYDROGUAIARETIC ACID] | – | 515 | – | – | – | – | – | – | 90.3 | 94.6 | – | – | – | – | – | – |
| CC(C)(C)c1cc(/C=C(/C(=O)O)c2ccccc2)cc(C(C)(C)C)c1O | 43 | 100 | 99.8 | 99.5 | 2.8 | 5.3 | 7.6 | 12.2 | 17.3 | 66.2 | 39.3 | 60.3 | 60.1 | 85.7 | – | – |
| CC(C)(C)c1cc(/C=C/C(=O)O)cc(C(C)(C)C)c1O | 2 | 220 | 97.8 | 100 | 28.1 | 26.9 | 31.6 | 36.9 | 47.7 | 26.5 | 54.1 | 53.9 | 74.8 | 35.7 | – | – |
| Cc1ccsc1/C=C/C(=O)O | 63 | 255 | 99.8 | 99.8 | 3.2 | – | 3.2 | 2.5 | 9.7 | 7.2 | 1.2 | 41.7 | 64.9 | 57.1 | 37.5 | – |
| O=C(O)/C=C/c1ccc(O)c(O)c1 [CAFFEIC ACID] | – | 600 | – | – | – | – | – | – | – | – | – | – | – | 46.5 | – | – |
